APJ ag = APJ receptor agonism. P35414. 330,000 compounds, 0.11% hits. CHO-K1 APJ PathHunter beta-arrestin, luminescence; 0% DMSO wells, 100% apelin. activation, % at 20 µM;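 active = activation more than six SD over the plate average, tested at 20 µM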;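 note: 0% = DMSO alone and 100% = apelin-13 at 10 nM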
Target sequence (P35414 whole entry, looked up): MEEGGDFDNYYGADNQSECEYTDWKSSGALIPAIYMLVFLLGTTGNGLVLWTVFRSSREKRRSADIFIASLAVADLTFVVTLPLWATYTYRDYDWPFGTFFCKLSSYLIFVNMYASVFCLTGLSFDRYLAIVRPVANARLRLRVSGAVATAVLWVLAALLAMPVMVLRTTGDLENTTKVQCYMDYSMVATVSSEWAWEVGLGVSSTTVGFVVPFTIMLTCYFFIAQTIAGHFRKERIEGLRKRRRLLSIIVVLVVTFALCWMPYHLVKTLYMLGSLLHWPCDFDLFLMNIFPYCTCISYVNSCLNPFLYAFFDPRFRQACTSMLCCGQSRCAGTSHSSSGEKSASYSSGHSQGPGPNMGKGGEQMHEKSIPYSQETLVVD
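Assay system: CHO-K1 cells stably expressing ProLink-tagged human APJ and arrestin–beta-gal acceptor. Compound dosing: 20 µM single point, 1% DMSO. Times: 16-18 h seeding, 90 min dark compound exposure, 60 min detection. Detection: beta-gal luminescence. Evaluation: APJ–arrestin association signal. Controls: negative DMSO alone, positive Apelin-13 at 10 nM.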
EBI2 block = antagonists of human EBI2 receptor; P32249; EBI2 beta-arrestin recruitment, luminescence, 7a,25-OHC stimulated; inhibition, % at 5 µM; 360,000 compounds, 0.81% hits; AID 651636; in the data active = inhibition above about 38%;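 note: enzyme fragment complementation signal reports receptor beta-arrestin coupling in cells; 0% = agonist plus DMSO wells and 100% = wells without agonist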
CCR6 antag = CCR6 (human) receptor antagonism. P51684. CHO-K1 CCR6 PathHunter beta-arrestin, luminescence, CCL20-stimulated. inhibition, % at 20 µM. 340,000 compounds, 0.49% hits. AID 493098;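 active = compounds whose inhibition of the agonist-driven luminescence signal at 20 µM reaches about 50%, limit read from the data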;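 note: cells stimulated with CCL20 at 14 nM final; plate controls were DMSO with CCL20 for no effect and DMSO without agonist for full effect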
CXCR6 block = inhibitors of human CXCR6 receptor | CHO-K1 PathHunter CXCR6 beta-arrestin, luminescence | O00574 | 360,000 compounds, 0.36% hits | inhibition, % at 20 µM; in the data active = inhibition above about 34%, passing the limit was not always enough;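 note: antagonist mode with CXCL16 agonist at 10 nM final; 0% = 10 nM CXCL16 with DMSO and 100% = unstimulated wells without agonist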
APJ antagonist = blocks the human apelin receptor APJ | 330,000 compounds, 0.32% hits | P35414 | AID 2521 | inhibition, % at 20 µM | CHO-K1 APJ beta-arrestin complementation, luminescence;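 active = inhibition above about 40% at 20 µM, limit read from the data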;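 note: cells challenged with 10 nM apelin-13 agonist together with compound; plate controls were apelin-13 plus DMSO wells for no effect and DMSO wells lacking apelin-13 for full effect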
HTR2A ag = activates the mouse 5-HT2A serotonin receptor; CHO-K1 mHTR2A beta-arrestin complementation, luminescence; percent of 30 µM serotonin response; activation, % at 7.6 µM; 360,000 compounds, 0.66% hits;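 active = activation above a run cutoff, the mean activation of all tested compounds plus 3 SD, cut at about 14% in these data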;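 note: 0% = plate median of compound wells and 100% = 30 µM serotonin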
OPRM1 ag = OPRM1 agonism in mouse HTR2A counterscreen; shares compounds with HTR2A ag; U2OS OPRM1 beta-arrestin PathHunter, luminescence; DMSO 0%, DAMGO 9.3 µM 100%; activation, % at 9.3 µM; 2,300 compounds, 5.3% hits; AID 624380;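 active = mean activation above the mean of DMSO-only wells plus 3 SD, cut at about 0.5% in these data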
Target sequence (P35372 whole entry, looked up): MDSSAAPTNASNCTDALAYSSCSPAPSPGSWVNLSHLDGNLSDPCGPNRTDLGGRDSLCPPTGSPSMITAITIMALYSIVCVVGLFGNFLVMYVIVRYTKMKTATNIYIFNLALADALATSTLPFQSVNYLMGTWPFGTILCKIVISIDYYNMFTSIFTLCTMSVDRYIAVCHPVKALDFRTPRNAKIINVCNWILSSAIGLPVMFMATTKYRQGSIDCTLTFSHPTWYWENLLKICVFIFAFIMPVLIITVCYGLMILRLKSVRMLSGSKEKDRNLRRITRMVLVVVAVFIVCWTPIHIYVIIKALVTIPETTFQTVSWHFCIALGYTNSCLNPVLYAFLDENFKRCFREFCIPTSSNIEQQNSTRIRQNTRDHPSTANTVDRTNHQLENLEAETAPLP
m5-HT2A ag conf = confirmation of mouse HTR2A serotonin receptor agonists. 2,300 compounds, 19% hits. activation, % at 7.6 µM. shares compounds with HTR2A ag. CHO-K1 PathHunter beta-arrestin recruitment, luminescence; DMSO 0%, 30 µM serotonin 100%;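 active = mean activation across triplicates above the hit threshold derived in the original primary screen, cut at about 15% in these data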
Starred values were filed as active, the others as inactive; x = no result shown; ! = a repeat was not active. Sampled rows, rich in hits. Any-hit rate of the full collection: about 2.1%.

SMILES | APJ ag | EBI2 block | CCR6 antag | CXCR6 block | APJ antagonist | HTR2A ag | OPRM1 ag | m5-HT2A ag conf
CC(=O)Nc1ccc(CN2CCN(CC(C)C)C(CCO)C2)cc1 (centres undefined) | -3.5 | -1.4 | -3.0 | -0.5 | -18.8 | 14.4* | -0.5 | -3.7
O=C(OC1CCCCC1=O)c1cc(S(=O)(=O)N2CCOCC2)ccc1F (centres undefined) | -0.5 | -7.2 | -8.2 | 2.7 | 14.3 | 15.3* | 1.1* | 6.3
COC(=O)[C@@]1(Cc2ccc(OC)cc2)[C@@H]2[C@@H](CC(=O)[C@H]2CC(=O)C(=O)N(C)C)CN1C(=O)c1ccccc1 | -7.3 | 8.2 | -1.3 | 12.0 | 1.5 | 18.1* | -0.8 | -2.1
CCOC(=O)C1=C(CS(=O)(=O)c2ccccc2)NC(=O)NC1c1ccccc1OCC (centres undefined) | -1.0 | 9.7 | -1.7 | -3.8 | 14.8 | 17.2* | -0.6 | -1.2
CONc1nc(NC(C)(C)C)nc(OCC#N)n1 | -1.1 | 1.7 | -2.0 | -2.0 | -3.5 | -0.7 | x | x
COc1ccc(OC)c(NC(=O)CSc2nncc3ccc(OC)c(OC)c23)c1 | 1.6 | -5.4 | 9.0 | -0.1 | -26.9 | -2.0 | x | x
Cc1cc(C)n(C(=O)c2cc([N+](=O)[O-])cc([N+](=O)[O-])c2)n1 | -0.9 | -1.4 | -15.0 | -23.2 | -26.9 | 44.7* | -0.2 | -3.5
O=S(=O)(NCCc1ccccc1)c1ccc(F)cc1Br | x | 3.1 | 14.2 | -2.4 | x | -1.1 | x | x
O=C(/C=N/O)Nc1ccccc1C(=O)O | -3.7 | -9.2 | -19.3 | -6.5 | -7.0 | -1.1 | x | x
COc1ccc(-c2ccc(CN3C(CC(C)C)C(=O)N(Cc4cn(CC5CCCCC5)nn4)CCS3(=O)=O)cc2)cc1OC (centres undefined) | x | 20.3 | x | 5.6 | x | 0.7 | x | x
Cc1ccc(S(=O)(=O)c2nc(-c3ccc(F)cc3)oc2SCC(=O)NCC2CCCO2)cc1 (centres undefined) | 3.7 | 0.2 | -2.5 | -12.0 | -1.0 | 14.9* | -0.7 | -3.0
CC(C)c1ccc(OCC(=O)N(c2ccccn2)C2CCCCC2)cc1 | -0.6 | 3.0 | 19.1 | 3.4 | -4.6 | 1.0 | x | x
Cc1cc(C(=O)Nc2cc(C(F)(F)F)ccc2N2CCOCC2)no1 | 6.0 | -1.9 | 20.3 | 8.5 | 22.0 | -3.4 | x | x
O=C(CCS(=O)(=O)c1ccc(Cl)cc1)OCC(=O)N1CCCCC1 | -2.2 | 6.9 | -1.4 | 2.7 | 4.0 | 16.1* | -0.8 | -2.5
CN(NC(=O)C(=O)NCc1ccco1)C(=O)Nc1ccc(Cl)cc1 | x | 9.5 | x | -3.2 | x | 0.2 | x | x
Cc1c(-c2cccc(NC(=O)c3cccs3)c2)nc2ncccn12 | -2.1 | -2.5 | 1.2 | 1.2 | -3.8 | 15.4* | -0.5 | 7.1
CC(=O)C12OC1CC1C3CCC4=CC(=O)CCC4(C)C3CCC12C (centres undefined) | -0.8 | 11.8 | 7.7 | -6.3 | 6.2 | 15.8* | -0.6 | -2.4
COc1ccc(N(C)C(=O)c2cc3c(s2)-c2ccc(Cl)cc2S(=O)(=O)C3)c(OC)c1 | 1.0 | -28.4 | 10.9 | -5.9 | 1.5 | 14.5* | -0.3 | -5.0
COc1ccc(C)cc1S(=O)(=O)N(C)CC(=O)Nc1ccc2c(c1)OCCO2 | 9.2 | -8.4 | -4.6 | -6.2 | -6.6 | 0.8 | x | x
CCc1nc2ccc(C(=O)N(C)Cc3ccccc3)cn2c1N(C)CCCc1ccccc1 | x | 2.6 | x | 6.8 | x | -7.9 | x | x
CCOC(=O)[C@H]1[C@H]2COc3ccc(C)cc3[C@@H]2N2C(=O)[C@@H](C)NC(=O)[C@@]12C | -2.2 | -8.0 | -0.6 | -7.7 | 2.1 | -2.7 | x | x
CCCN1C(=O)/C(=C/c2ccc(C)s2)SC1=Nc1ccc(OC)cc1 | -7.0 | 12.6 | 21.6 | 10.2 | 13.0 | 9.2 | x | x
O=C(O)C/C(=C\c1ccc2c(c1)OCO2)c1nc2ccccc2s1 | -0.4 | -8.1 | 6.0 | -12.5 | -3.0 | 4.0 | x | x
CC1CCc2c(sc3ncnc(NCc4cccnc4)c23)C1 (centres undefined) | -3.5 | 4.2 | 12.0 | 5.6 | 14.3 | 2.2 | x | x
COc1cccc(C(=O)NC2CCN(C(=O)N3CCCCC3)CC2)c1 | -2.6 | 1.2 | 7.5 | 3.0 | -4.3 | -3.5 | x | x
SMILES | APJ ag | EBI2 block | CCR6 antag | CXCR6 block | APJ antagonist | HTR2A ag | OPRM1 ag | m5-HT2A ag conf
CCOc1ccc(NC(=O)C2CCN(S(=O)(=O)c3ccc4c(c3)N(C(C)=O)CCO4)CC2)cc1 | -0.7 | 2.5 | 20.4 | -3.6 | 20.5 | 10.9 | x | x
O=C(NCCCc1ccccc1)c1cccc(S(=O)(=O)N2CCOCC2)c1 | -2.7 | -1.1 | 3.9 | -2.7 | 22.4 | 15.4* | -0.2 | -2.1
COc1ccc(C=CC(=O)c2ccc3cc(OC)c(OC)cc3c2)cc1OC | x | 2.5 | x | 2.0 | x | 16.9* | -0.8 | 1.1
Cc1[nH]c2ccccc2c1/C=N/NC(=O)c1cccc([N+](=O)[O-])c1 | 2.6 | -9.2 | 5.2 | -6.7 | 9.3 | 0.0 | x | x
Cc1ccccc1NC(=S)N1CCN(Cc2ccccc2)CC1 | -3.7 | -10.9 | 0.8 | -1.8 | 8.0 | 4.3 | x | x
c1ccc2sc(SCc3ccc(-c4nnco4)cc3)nc2c1 | -2.8 | 5.0 | -0.8 | 0.6 | -14.5 | -0.6 | x | x
CCOCC(=O)Nc1nc2ccc(C)cc2s1 | -6.4 | 5.5 | 12.8 | -7.0 | 6.3 | -1.1 | x | x
Cc1noc(C)c1CN1C(=O)c2cccc([N+](=O)[O-])c2C1=O | 0.6 | 0.3 | -5.3 | -10.2 | 17.6 | 14.4* | -0.2 | -0.3
Cc1cccc(NS(=O)(=O)c2ccc3c(c2)CCC(=O)N3)c1 | -0.3 | -5.9 | -3.3 | 6.2 | -12.3 | 16.0*! | -0.4 | 4.8
Cc1ccccc1C(=O)NC(=S)Nc1ccccc1[N+](=O)[O-] | -5.4 | 1.2 | 27.8 | 17.7 | 13.9 | 0.8 | x | x
OC(CN1CCNCC1)Cn1c2ccccc2c2ccccc21 (centres undefined) | -2.5 | 3.4 | -3.4 | -2.3 | -30.9 | 17.8* | -0.5 | 6.0
COc1cccc2c1cc1c(=O)n(CC(=O)N3CCC(C)CC3)nc(C)n12 | 0.6 | -5.8 | 15.2 | 6.8 | 19.4 | 17.0* | -0.1 | 57.4*
CN=c1scc(-c2ccccc2F)n1/N=C/c1ccc(O)c(O)c1O | x | 7.1 | 15.4 | -2.6 | x | 9.5 | x | x
COC(=O)CNc1c(-c2ccccn2)nc2ccc(Br)cn12 | 7.2 | 3.3 | -1.3 | 7.0 | -10.4 | 19.3* | -0.6 | -3.6
Cc1ccc(SCc2cc(=O)[nH]c(N3CCN(Cc4ccccc4)CC3)n2)cc1 | -0.8 | -3.8 | -1.1 | -1.9 | 6.4 | 18.0* | -0.5 | 11.5

Source: PubChem BioAssay
